# High-throughput results from PubChem.
# 14-3-3 Bad PPI – disrupts binding of bovine 14-3-3 zeta to phospho-Bad peptide. inhibition, % at 21.7 µM. 220,000 compounds, 0.71% hits. TR-FRET 14-3-3zeta/Dy647-pBad peptide displacement, 1 h. P63103;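 active = inhibition above about 70%, limit read from the data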;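 note: 0% = full 14-3-3 plus peptide FRET controls and 100% = background without 14-3-3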
# RBBP9 inhibitor – blocks human serine hydrolase RBBP9. O75884. recombinant RBBP9, FP-Rh probe fluorescence polarization. inhibition, % at 7.94 µM. 220,000 compounds, 0.2% hits. AID 1515;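 active = inhibition above the campaign mean of all tested compounds plus 3 SD, cut at about 14% in these data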;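 note: plate controls were DMSO wells with RBBP9 for no effect and wells lacking RBBP9 protein for full effect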
# Target sequence (O75884 whole entry, looked up): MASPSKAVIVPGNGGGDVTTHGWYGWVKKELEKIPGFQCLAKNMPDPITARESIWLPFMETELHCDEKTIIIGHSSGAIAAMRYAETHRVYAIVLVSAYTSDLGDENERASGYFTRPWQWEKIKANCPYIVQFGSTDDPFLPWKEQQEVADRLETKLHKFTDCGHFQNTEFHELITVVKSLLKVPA
#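 Measured by – fluorescence polarization · Test system – RBBP9 protein · Input – 2.5 µM RBBP9 dispensing solution, before mixing · Measure – percent inhibition from mP, scaled between DMSO and no-protein wells · Benchmarks – DMSO-treated enzyme wells and wells lacking RBBP9 · Times – preincubation 30 min plus labeling 45 min at 25 °C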
# Wee1 degr inh – blocks degradation of human Wee1 kinase; reporter increase, % at 5 µM; HeLa Luc-Wee1K328M stability, luciferase luminescence; 100% = proteasome inhibitor MG132 effect; P30291; 220,000 compounds, 1.2% hits;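 active = activation above the mean of all tested compounds plus 3 SD, set per screening run, cut at about 8.8% in these data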;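 note: cells exposed to compound for 20 h before luminescence read; 0% = DMSO alone and 100% = MG132 at 30 µM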
# eIF4E-4G inh – eIF4E/eIF4G interaction inhibition in translation initiation. TR-FRET eIF4E-eIF4GI(517-606) binding, 2 h. inhibition, % at 21.7 µM. 220,000 compounds, 0.37% hits;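 note: 0% = full FRET control wells and 100% = background wells lacking eIF4GI fragment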
# NCF1 inh – p47phox (human) inhibition; P14598; p47phox/p22phox peptide binding, fluorescence polarization, 2 h; inhibition, % at 24.7 µM; 220,000 compounds, 0.53% hits; AID 1274;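 note: 0% = p47phox with labelled peptide and 100% = labelled peptide alone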
# Target sequence (P14598 whole entry, looked up): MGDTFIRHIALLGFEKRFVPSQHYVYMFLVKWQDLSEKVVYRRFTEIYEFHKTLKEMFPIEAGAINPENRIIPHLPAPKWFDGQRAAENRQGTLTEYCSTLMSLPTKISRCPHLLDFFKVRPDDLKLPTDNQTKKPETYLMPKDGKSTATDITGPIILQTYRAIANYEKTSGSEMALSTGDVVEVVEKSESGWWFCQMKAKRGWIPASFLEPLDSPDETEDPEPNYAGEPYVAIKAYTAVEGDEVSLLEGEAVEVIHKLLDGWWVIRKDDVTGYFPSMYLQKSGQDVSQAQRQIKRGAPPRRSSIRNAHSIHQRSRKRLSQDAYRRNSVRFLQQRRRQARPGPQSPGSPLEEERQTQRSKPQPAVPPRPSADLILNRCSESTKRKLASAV
# An asterisk follows results filed as active; x = no result shown; [ ] = dose if it differs, or a comment. Compounds with a hit are over-represented: about 2.8% of the library has one in this group of screens.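 Rule for the calls, unless noted: active = inhibition above about 30% (limit read from the data); inactive = the rest.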
SMILES,14-3-3 Bad PPI,RBBP9 inhibitor,Wee1 degr inh,eIF4E-4G inh,NCF1 inh
O=C(NCc1nc(-c2ccc(C(F)(F)F)cc2)no1)c1cccs1,2,-4,9.6*,-4,-3
CCC1=[N+](CC(=O)c2ccc(Br)cc2)CCn2c(C)ccc21,-3,0,11*,2,-5
O=C(NCCN1CCOCC1)c1ccc2c(c1)N(Cc1cccc(F)c1)C(=O)c1ccccc1S2,68,-13,0,0,-22
COC(=O)c1ccc(NC(=O)CN2CCC(NC(=O)c3ccco3)CC2)cc1,-7,-3,11*,0,1
COc1ccc(Cl)cc1NC(=O)C1CCCO1 (stereo unspecified),-7,-12,-1,6,-9
Cn1nc(C(=O)Nc2ccc(S(=O)(=O)N3CCOCC3)cc2)c2ccccc2c1=O,-7,-5,1,1,-18
COCCCN(C(=S)Nc1cc(Cl)cc(Cl)c1)C(C)c1ccccn1 (stereo unspecified),-7,6,-2,-5,-17
CC(NC(=O)CNC(=O)C(Cc1ccccc1)NC(=O)OCc1ccccc1)C(N)=O (stereo unspecified),-2,9,0,2,4
Cc1ccc(NC2=NCCC2)cc1Cl,-3,-9,-1,0,-2
COc1ccc(CN2CCNC(=O)C2CC(=O)NCCSc2nccn2C)c(OC)c1 (stereo unspecified),-6,-3,0,1,-3
O=C1C2C(c3ccccc3)C=CC(c3ccccc3)C2C(=O)N1c1ccccn1 (stereo unspecified),5,-5,0,-2,-9
O=C(NS(=O)(=O)Oc1ccc(Cl)cc1)OC[C@@H]1CCCN2CCCC[C@H]12,4,-4,1,-1,-8
CCOc1cc(NC(=O)C2CCCO2)c(OCC)cc1NC(C)=O (stereo unspecified),-12,-2,0,-4,103*
COC(=O)c1ccc(=O)c2nc3/c(=C/O)c(O)cc(=O)c3[nH]c12,73*,8,-2,55*,-10
CCn1c(SCC(=O)Nc2ccccc2OC)nc2ccccc2c1=O,-2,-7,-1,69*[fluorescence artefact?],3
c1ccc(-c2cn(-c3ccccc3)c3ncnc(NCCCN4CCOCC4)c23)cc1,-15,-7,7,-3,0
N#CC1=C(N)OC2=C(CN(Cc3ccccc3)C/C2=C\c2cccnc2)C1c1cccnc1 (stereo unspecified),-12,-3,-1,-4,123*
CCCCCn1c(=O)[nH]c2cc(C(=O)N3CCN(Cc4ccc5c(c4)OCO5)CC3)ccc2c1=O,-3,-12,-1,44*,-9
CCN(CC)CCN(C)Cc1ccc(Br)cc1,76*,-1,0,-1,0
NC(=S)n1[nH]c(-c2ccc([N+](=O)[O-])cc2)c(N=Nc2ccc(Cl)cc2)c1=O,93*,-5,-2,9,29
O=C(NCc1c(Cl)cccc1Cl)c1ccc2nnsc2c1,-8,-4,-2,3,-13
c1ccc(CN(CC2=NCCN2)c2ccccc2)cc1,-3,-2,-1,-3,-3
CC1=CC(=C2C(=O)c3ccccc3C2=O)C=C(C)O1,-104,-12,-1,-38,69*
COc1ccc(C(=O)Nc2sc(C)c(-c3ccccc3)c2C#N)cc1OC,-16,-11,0,10,-28
CCC(C)NC(=O)CC(NS(=O)(=O)c1ccc(NC(C)=O)cc1)C(C)C (stereo unspecified),0,-7,9.8*,-1,1
SMILES,14-3-3 Bad PPI,RBBP9 inhibitor,Wee1 degr inh,eIF4E-4G inh,NCF1 inh
COc1ccc(OC)c(N)c1,33,7,1,-7,106*
N#CCc1ccc(NC(=O)/C=C/c2ccc([N+](=O)[O-])o2)cc1,-13,1,9.3*,5,3
CCOc1ccc(NC(=O)c2cccc(OC(=S)N3CCC(C)CC3)c2)cc1,-2,-6,3,-5,-3
COc1ccccc1NC(=O)Cn1c(O)c(N=NC(=O)c2ccccc2O)c2ccccc21,79*,1,1,25,30
CS(=O)(=O)N(Cc1ccc(C(=O)NN=C2CCCC2)cc1)c1ccccc1,-18,-11,9.3*,-5,3
COc1cccc(N2CCN(C(=S)NCCc3ccccc3)CC2)c1,-1,3,-1,3,-15
COc1ccc2[nH]cc(CCNC(=O)C3CCCO3)c2c1 (stereo unspecified),-4,0,11*,5,-8
COCCCNC(=O)c1sc2ncnc(N3CCc4ccccc4C3)c2c1C,-5,1,2,1,-7
C#CCn1c(=NC(=O)c2cc(-c3cccs3)nc3ccccc23)sc2cc(S(N)(=O)=O)ccc21,40,-3,-3,0,1
COc1cc(C)c(CNc2cccc(C)c2)cc1C,73*,5,3,-6,-2
O=C(O)CCN1C(=O)/C(=C/c2ccc(-c3nc4ccccc4s3)o2)SC1=S,22,-8,-1,18,8
COc1cc(/C=C2\SC(=O)N(CCN)C2=O)ccc1OS(=O)(=O)c1cc(C)ccc1C,84*,3,-3,12,72*
CCN(C(=O)CN1CCN(S(=O)(=O)c2ccccc2C(F)(F)F)CC1)c1c(N)n(Cc2ccccc2)c(=O)[nH]c1=O,5,-5,4,-3,-2
CC1(C)CC(NCc2ccccc2)CCO1 (stereo unspecified),-5,-5,0,-3,3
COc1ccc2nc(NC(=O)c3cccc(-c4cc5ccccc5oc4=O)c3)sc2c1,69,-4,8,30,39*
COc1ccc(-n2cc(C(=O)O)c(=O)cc2C)cc1,-5,3,1,2,-5
COc1ccc(N2CCN(C(=S)NCCc3ccccc3)CC2)cc1,x,-7,9.4*,x,x
Cc1ccc(CN=C2Nc3ccccc3CS2)cc1,-1,-4,-1,-3,-12
O=C(Nc1cccc(C(F)(F)F)c1)c1cccnc1N1CCN(c2ccccc2)CC1,88*[fluorescence artefact?],-2,1,3,-1
CCc1ccc2nc(N3C(=O)c4oc5ccccc5c(=O)c4C3c3ccc(OC)c(OC)c3)sc2c1 (stereo unspecified),29,-6,1,9,38*
Cc1ccc(COc2ccc(C)nc2[N+](=O)[O-])cc1,-5,2,8.8*,0,5
Cc1nc(C(C)(C)O)n(-c2ccccc2)n1,-12,0,-2,92*[fluorescence artefact?],-4
COc1ccc(NS(=O)(=O)c2ccc(NC(=O)c3ccccc3)cc2)nn1,-5,1,11*,-2,-10
COc1ccc(CC(=O)Nc2nc(-c3ccncc3)cs2)cc1,-18,-4,2,-6,-14
C/C=C(\C)C(=O)N1CC2(CC(c3cccc(NC(=O)CC(c4ccccc4)c4ccccc4)c3)=NO2)C[C@H]1C(N)=O (stereo partly specified),4,x,x,88*,-5
O=C(c1ccncc1)N1CCN(C(=O)c2cccs2)CC1,-2,-7,-1,-3,-19
COc1cc(Sc2ccc(C)cc2)c(OC)cc1N,76*,8,-3,-2,2
O=c1n(Cc2ccccc2F)c2ccccc2n1Cc1ccccc1F,-6,-2,0,5,-11
CC(=O)Oc1oc(-c2ccccc2)nc1C=Nc1ccc(N(C)C)cc1,-7,-5,3,2,1
